OXTR ag = activates the human oxytocin receptor | CHO-OTR cells, Fluo-8 calcium fluorescence; normalized: DMSO 0%, oxytocin 100% | activation, % at 3 µM | 320,000 compounds, 0.32% hits;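 active = activation above the mean of all tested compounds plus 3 SD, cutoff set per screening run, cut at about 20% in these data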;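 also: peak over basal fluorescence ratio from a 100 s FLIPR kinetic read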
TAAR1 antagonist = antagonists of human TAAR1; Q96RJ0; CHO RD-HGA16 TAAR1, Fluo-8 calcium fluorescence, antagonist; inhibition, % at 3 µM; 360,000 compounds, 1.5% hits; AID 624466;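 active = inhibition above a per-plate cutoff, the mean inhibition of test compounds on that plate plus 3 SD, cut at about 49% in these data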;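 also: 0% = DMSO plus EC80 beta-PEA response and 100% = DMSO alone without agonist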
Target sequence (Q96RJ0 whole entry, looked up): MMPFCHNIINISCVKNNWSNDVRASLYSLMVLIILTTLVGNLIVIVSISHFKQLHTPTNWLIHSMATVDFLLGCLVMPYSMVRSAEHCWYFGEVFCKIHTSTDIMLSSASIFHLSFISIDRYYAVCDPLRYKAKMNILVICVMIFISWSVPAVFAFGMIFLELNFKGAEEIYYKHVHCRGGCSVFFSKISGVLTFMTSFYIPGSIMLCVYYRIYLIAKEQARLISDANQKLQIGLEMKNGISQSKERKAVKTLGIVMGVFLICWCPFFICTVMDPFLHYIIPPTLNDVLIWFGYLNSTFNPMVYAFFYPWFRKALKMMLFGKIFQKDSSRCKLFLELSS
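Test system: RD-HGA16 CHO cells with stable hTAAR1 and Gα16 / Probe or stimulus: EC80 β-phenethylamine stimulus / Times: seeding 17-24 h prior, 75-min 37 °C, 30-min RT dye loading / Detection: Fluo-8 calcium-sensitive fluorescence / Read-out basis: % inhibition scaled between DMSO and EC80 PEA controls / Repeats: singlicate, one well per test compound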
TAAR1 ag = human TAAR1 agonism; Q96RJ0; CHO RD-HGA16 TAAR1, Fluo-8 calcium fluorescence; vehicle wells 0%, saturating PEA agonist 100%; activation, % at 3 µM; 360,000 compounds, 0.99% hits;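 active = activation above the mean activation of all test compounds in the run plus 3 SD, cut at about 38% in these data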
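Assay system – CHO-derived RD-HGA16 cells with stable Gα16 and human TAAR1 · Compound dosing – one-point dosing at 3 µM (nominal) · Incubation – 17-24 h seeding, 75 min 37 °C dye, 30 min RT · Measured by – kinetic Fluo-8 calcium fluorescence · Control set – DMSO vehicle as 0%, PEA at EC100 as 100% · Repeats – single well for each compound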
V1R ag counter = counter-screen for oxytocin receptor agonists: human V1a receptor agonists; P37288; activation, % at 3 µM; 320,000 compounds, 0.25% hits; CHO-V1R cells, Fluo-8 calcium fluorescence, agonist mode; 0% DMSO, 100% 3 nM vasopressin; AID 2797;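 active = activation above the mean activation of all tested compounds plus 3 SD, per screening run, cut at about 20% in these data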;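 also: signal is peak over basal fluorescence ratio across a 100 second FLIPR read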
Target sequence (P37288 whole entry, looked up): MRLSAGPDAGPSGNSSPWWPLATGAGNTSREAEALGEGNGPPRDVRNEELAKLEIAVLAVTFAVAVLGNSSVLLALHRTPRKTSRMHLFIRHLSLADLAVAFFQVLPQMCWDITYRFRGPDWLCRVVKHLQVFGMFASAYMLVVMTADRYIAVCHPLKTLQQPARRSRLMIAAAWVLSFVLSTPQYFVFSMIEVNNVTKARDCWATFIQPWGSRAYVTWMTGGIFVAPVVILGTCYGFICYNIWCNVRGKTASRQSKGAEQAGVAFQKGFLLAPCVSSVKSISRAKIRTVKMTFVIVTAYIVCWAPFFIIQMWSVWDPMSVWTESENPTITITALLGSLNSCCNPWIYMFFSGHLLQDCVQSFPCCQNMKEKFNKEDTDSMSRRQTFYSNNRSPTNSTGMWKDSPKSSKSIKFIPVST
OXTR potentiator = potentiators of human oxytocin receptor; P30559; CHO-OTR cells, Fluo-8 calcium fluorescence, potentiator mode; 0% = oxytocin EC15, 100% = EC100; activation, % at 3 µM; 320,000 compounds, 0.061% hits; AID 2445;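 active = activation above that plate's cutoff, the mean activation of tested compounds plus 3 SD, cut at about 6.6% in these data, passing the limit was not always enough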;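 also: 100% uses oxytocin at 75 nM as the full agonist control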
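Assay system: CHO-OTR cells, human receptor / Also added: oxytocin at about EC15, sub-maximal agonist stimulus / Dosing: single dose, 3.0 µM nominal final compound concentration / Incubation: 6 min pre-incubation, 100 s read / Technique: Fluo-8 calcium dye fluorescence / Read-out: % activation vs EC15 and EC100 oxytocin / Benchmarks: EC15 oxytocin low, 75 nM oxytocin high / Replicates: singlicate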
nonsel antag count = counter-screen for TAAR1 antagonists: nonselective antagonists; shares compounds with TAAR1 antagonist; counterscreen cell line, calcium fluorescence, antagonist mode; inhibition, % at 3 µM; 2,400 compounds, 77% hits; in the data active = inhibition above about 22%;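 also: CHO-Ga16 host cells stimulated with ATP at an EC80 level; 0% = agonist EC80 plus vehicle and 100% = vehicle without agonist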
TAAR1 ant conf = human TAAR1 antagonism, confirmed. inhibition, % at 3 µM. TAAR1-expressing cells, fluorescence antagonist read-out. 2,400 compounds, 40% hits. shares compounds with TAAR1 antagonist. AID 651785; in the data active = inhibition above about 49%;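 also: CHO-Ga16 host cells challenged with agonist PEA near its EC80; 0% = agonist at EC80 plus vehicle and 100% = vehicle with no agonist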
Ga16 ag counter = nonselective Ga16 agonist in TAAR1 antagonist counter-screen; shares compounds with TAAR1 antagonist; Ga16-expressing cells, calcium fluorescence, agonist counterscreen; activation, % at 3 µM; 2,400 compounds, 18% hits; AID 651953; in the data active = activation above about 12%;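 also: 0% = vehicle wells and 100% = saturating stimulus response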
TAAR1 ag count = activates human TAAR1 in antagonist counter-screen; activation, % at 3 µM; hTAAR1 cell line, fluorescence activation, agonist mode; 2,400 compounds, 2% hits; AID 651955; shares compounds with TAAR1 antagonist; in the data active = activation above about 37%;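 also: CHO cells stably expressing TAAR1 with calcium dye readout; 0% = DMSO vehicle and 100% = full agonist response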
* hit, by the source's call; · = no result given. The list is not random: actives were taken first. Their share in the collection is about 2.3%.

SMILES	OXTR ag	TAAR1 antagonist	TAAR1 ag	V1R ag counter	OXTR potentiator	nonsel antag count	TAAR1 ant conf	Ga16 ag counter	TAAR1 ag count
CC1C(=O)CC2C3(C)CCC2(C(C)C(=O)O)C(=O)C13 (configuration not stated)	·	-11.5	1.6	·	·	·	·	·	·
O=C(C1=C[C@@H](c2ccc(C(F)(F)F)cc2)C[C@@H](OCc2ccc(CO)cc2)O1)N1CCN(Cc2ccc3c(c2)OCO3)CC1	1.8	55.0*	9.9	2.2	-6.0	32.0*	34.4	4.1	3.5
COCCCNC(=O)CCc1nc(-c2ccccc2Cl)no1	-0.7	-11.4	0.2	0.7	-3.2	·	·	·	·
CCS(=O)(=O)N1Cc2ccccc2CC1C(=O)Nc1nnc(SCc2ccc(C#N)cc2)s1 (configuration not stated)	4.8	67.7*	25.6	3.4	-15.4	33.8*	56.4*	12.1*	13.1
CCOC(=O)c1ccc(NC(=O)c2nc[nH]c2C(=O)NC[C@@H](C)O)cc1	·	4.4	2.1	·	·	·	·	·	·
COc1ccccc1CCn1cnc(-c2ccccc2)c1CC(C)C	·	55.9*	6.9	·	·	41.5*	49.1*	12.4*	26.0
COc1ccc(CN(C)C(=O)[C@H]2O[C@@H](n3cnc4c(N)ncnc43)[C@H](O)[C@@H]2O)cc1OC	·	-12.2	4.6	·	·	·	·	·	·
O=c1[nH]c2ccccc2cc1CN(Cc1ccco1)S(=O)(=O)c1ccc(F)cc1	-0.2	53.9*	9.9	2.1	-11.4	23.4*	44.0	10.1	17.6
COc1ccc(C2NC(=O)NC(C)=C2C(=O)OCC2CCCCC2)cc1OC (configuration not stated)	0.3	-26.6	0.6	0.1	5.0	·	·	·	·
CC(=O)Nc1nc(-c2ccc3c(c2)CCN3S(C)(=O)=O)cs1	0.1	8.3	1.4	1.6	-7.6	·	·	·	·
c1ccc(Nc2ccc(NCCc3c[nH]c4ccccc34)cc2)cc1	·	5.3	5.9	·	·	·	·	·	·
COc1ccc(CNC(=O)CN(Cc2ccccc2)S(=O)(=O)c2ccc(Cl)cc2)cc1	0.3	62.7*	15.7	1.9	-11.8	41.5*	65.3*	11.7*	14.2
O=C(Nc1cccc(-c2nc3ccccc3o2)c1)c1ccc(N2C(=O)C3C4C=CC(C4)C3C2=O)cc1 (configuration not stated)	2.4	63.4*	21.2	1.9	-21.3	38.8*	57.9*	11.2	9.4
COc1cc(C(C)=O)ccc1OCC(=O)Nc1ccccc1N1CCCC1	-1.9	-32.6	0.4	0.0	0.8	·	·	·	·
Cc1nc(N2CCN(C)CC2)c2sc(=S)n(-c3ccccc3)c2n1	-0.8	0.3	-1.2	0.1	-0.9	·	·	·	·
COc1ccc(CCNC(=O)C(=O)NCC2OCCN2C(=O)c2ccc(Cl)cc2)cc1 (configuration not stated)	1.1	59.5*	11.7	2.3	-1.8	22.5*	37.5	8.0	12.0
O=C(/C=C/c1cc([N+](=O)[O-])ccc1OC(F)F)Nc1cccc(OC(F)F)c1	0.0	74.8*	4.9	0.4	-10.2	34.0*	65.4*	6.7	4.2
COc1ccc(C(=O)Nc2nc(CC(=O)NCCc3ccccc3OC)cs2)cc1	-1.9	57.4*	11.2	-0.3	-10.4	26.8*	43.7	6.8	5.4
Cc1cccc(C(=O)OCC(=O)c2ccc3c(c2)NC(=O)CO3)c1	6.5	46.5	9.8	4.7	-3.3	·	·	·	·
C[C@@H]1CN([C@@H](C)CO)S(=O)(=O)c2ccc(Br)cc2O[C@H]1CN(C)C(=O)Cc1cccnc1	·	1.4	3.0	·	·	·	·	·	·
COc1cccc(Nc2nc(C(N)C(C)C)cs2)n1 (configuration not stated)	·	-15.6	18.7	·	·	·	·	·	·
CN(C)S(=O)(=O)c1cccc(-c2nnc(SCCNCCO)n2-c2ccc(F)cc2)c1	0.4	6.7	8.8	0.1	-13.5	·	·	·	·
COCCNc1ncnc2c1ncn2[C@H]1CN(Cc2ccncc2)C[C@@H](CO)O1	·	-33.3	0.7	·	·	·	·	·	·
Cc1cccc(OCC(=O)NNC(=O)C2CCN(c3ncnc4sc(C)c(C)c34)CC2)c1	1.9	75.0*	19.4	2.0	-15.2	35.9*	51.6*	11.1	20.1
Cc1cccc(NC(=S)NNC(=O)CC(C)O)c1C (configuration not stated)	0.0	-9.2	3.2	1.3	-2.9	·	·	·	·
SMILES	OXTR ag	TAAR1 antagonist	TAAR1 ag	V1R ag counter	OXTR potentiator	nonsel antag count	TAAR1 ant conf	Ga16 ag counter	TAAR1 ag count
COc1ccc(CN(C)C(=O)C(Cc2ccccc2)NC(=O)c2ccccc2)c(OC)c1 (configuration not stated)	-2.0	67.2*	6.4	-0.9	-4.0	29.8*	49.6*	5.4	4.1
CCOc1ccc2oc(C(=O)N3CCN(c4ccccc4OCC)CC3)c(C)c2c1	-2.1	59.8*	2.6	-1.6	-7.8	19.9	42.8	2.1	10.7
Cc1ccc(C(C(=O)NCC2CCCO2)N(Cc2ccccc2)C(=O)c2ccc(-c3ccccc3)[nH]2)o1 (configuration not stated)	-0.7	67.0*	9.0	-0.7	-10.2	30.7*	42.2	8.1	13.5
CC(=O)c1ccc(NC(=O)c2ccc(S(=O)(=O)c3ccccc3)cc2)cc1	6.6	69.4*	20.6	6.7	-9.0	38.7*	61.1*	12.4*	15.7
COc1ccccc1C(=O)NC1CCN(C(=O)Nc2ccc(C)cc2)CC1	-0.3	4.3	-5.5	0.3	-3.2	·	·	·	·
CC(=O)N(C)C[C@@H]1Oc2ncc(C#Cc3ccc(F)cc3)cc2C(=O)N([C@@H](C)CO)C[C@H]1C	·	1.4	4.2	·	·	·	·	·	·
O=[N+]([O-])c1ccc(-c2ccc(/C=N/Nc3nc(N4CCCCC4)nc(N4CCCCC4)n3)o2)cc1	·	-4.7	9.6	·	·	·	·	·	·
COC(=O)c1cccc(S(=O)(=O)N(Cc2ccco2)Cc2cc3cc(OC)ccc3[nH]c2=O)c1	-2.0	58.4*	19.0	3.7	-3.9	24.3*	58.5*	10.0	28.0
N#C/C(=C/c1ccc(N2CCCCCC2)o1)c1cccc(F)c1	2.7	17.0	8.7	1.0	-4.0	·	·	·	·
COC(=O)C1=C(C)N(Cc2ccc(Cl)cc2)C(=S)NC1c1cccc(OC)c1 (configuration not stated)	·	51.1*	0.5	·	·	19.5	22.1	-0.8	-0.9
CCOC(=O)CC1C(=O)NCCN1C1CCCC1 (configuration not stated)	1.7	-10.3	1.7	0.2	0.6	·	·	·	·
O=C(OCC(=O)N(Cc1ccccc1)Cc1ccccc1)c1cccc(O)c1	-0.9	63.1*	7.1	0.4	-2.9	26.4*	39.9	2.2	1.9
CC(C)(C)NC(=O)c1cccc(NC(=O)c2ccc3c(c2)C(=O)N(C(C)(C)C)C3=O)c1	2.4	85.0*	21.3	7.8	-14.0	38.4*	64.9*	13.0*	10.8
